In ChEMBL document CHEMBL2046415, “Double protein knockdown of cIAP1 and CRABP-II using a hybrid molecule consisting of ATRA and IAPs antagonist” (2012):
Activity calls are given as the source filed them. No cut-off for these calls is given here. Square brackets hold non-standard residues; d marks the D form. Peptide text beside a SMILES is read from it. Dip = N[C@H](C(=O)O)C(c1ccccc1)c1ccccc1; Chg = N[C@H](C(=O)O)C1CCCCC1; NMeA = CN[C@@H](C)C(=O)O

Tests used:
[1] = system: HT-1080; experiment: Activation of proteasome in human HT1080 cells expressing FLAG-tagged cIAP1 assessed as induction of cIAP1 protein degradation at 10 uM after 6 hrs by Western blot analysis
[2] = system: HT-1080; experiment: Activation of proteasome in human HT1080 cells expressing FLAG-tagged cIAP1 assessed as induction of CRABP-2 protein degradation at 10 uM after 6 hrs by Western blot analysis
[3] = system: HT-1080; experiment: Induction of cIAP1 protein degradation in human HT1080 cells at 0.1 to 10 uM after 6 hrs by Western blot analysis; assay type: functional, cell-based
[4] = system: HT-1080; experiment: Activation of proteasome in human HT1080 cells expressing FLAG-tagged cIAP1 assessed as induction of cIAP1 and CRABP-2 protein degradation at 0.1 to 10 uM after 6 hrs by Western blot analysis
[5] = system: IMR-32; experiment: Activation of proteasome in human IMR32 cells assessed as induction of cIAP1 and CRABP-2 protein degradation at 3 to 30 uM after 24 hrs by Western blot analysis
[6] = system: IMR-32; experiment: Antiproliferative activity against human IMR32 cells assessed as reduction of cell number at 30 uM after 24 to 72 hrs; assay type: functional, cell-based
[7] = system: IMR-32; experiment: Induction of apoptosis in human IMR32 cells assessed as activation of caspase 3/7 after 24 hrs relative to control; assay type: functional
Method in brief: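 IMR-32 cells exposed to compounds for 24 h; caspase 3/7 activity expressed as fold increase over untreated control; values are means of triplicate determinations.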

[8] = system: HT-1080; experiment: Activation of proteasome in human HT1080 cells expressing FLAG-tagged cIAP1 assessed as induction of cIAP1 and CRABP-2 protein degradation after 6 hrs by Western blot analysis
[9] = biological target: T1, Retinoic acid receptor alpha (Homo sapiens) (UniProt P10276); experiment: Induction of RARalpha degradation
T1 sequence (whole entry): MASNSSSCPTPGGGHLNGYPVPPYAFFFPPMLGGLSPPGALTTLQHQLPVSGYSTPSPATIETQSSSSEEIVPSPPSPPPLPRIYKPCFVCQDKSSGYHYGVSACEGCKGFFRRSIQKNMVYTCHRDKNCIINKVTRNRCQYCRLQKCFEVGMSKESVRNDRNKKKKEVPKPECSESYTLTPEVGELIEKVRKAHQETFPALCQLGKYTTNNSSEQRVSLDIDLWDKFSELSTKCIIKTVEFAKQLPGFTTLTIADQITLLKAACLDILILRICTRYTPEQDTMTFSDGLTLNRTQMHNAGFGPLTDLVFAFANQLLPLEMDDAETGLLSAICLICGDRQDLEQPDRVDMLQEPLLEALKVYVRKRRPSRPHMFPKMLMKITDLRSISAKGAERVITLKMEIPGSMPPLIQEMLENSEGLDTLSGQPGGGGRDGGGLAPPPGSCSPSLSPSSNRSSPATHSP

[10] = system: HT-1080; experiment: Activation of proteasome in human HT1080 cells expressing FLAG-tagged cIAP1 assessed as induction of cIAP1 and CRABP-2 protein degradation at 10 uM after 6 hrs by Western blot analysis in presence of proteasome inhibitor MG132
Method in brief: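 Compound exposure 6 h; proteasome inhibitor MG132 (10) added to the culture 30 min before compound; cIAP1 and CRABP-II levels then read by Western blot.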

| Activity [1] | Activity [2] | Activity [5] | Compound | Activity [3] | Activity [6] | fold change (FC) [7] | also measured |
| --- | --- | --- | --- | --- | --- | --- | --- |
| inactive | inactive |  | CC1=C(/C=C/C(C)=C/C=C/C(C)=C/C(=O)O)C(C)(C)CCC1 |  |  |  |  |
| Active | inactive |  | CN[C@@H](C)C(=O)N[C@H](C(=O)N1CCC[C@H]1C(=O)N[C@H](C(=O)OC)C(c1ccccc1)c1ccccc1)C1CCCCC1 (H-[NMeA][Chg]P[Dip]-OMe) | Active |  |  |  |
|  |  | Active | CC1=C(/C=C/C(C)=C/C=C/C(C)=C/C(=O)O)C(C)(C)CC/C1=N\OCC(=O)NCCOCCOCCOC(=O)[C@H](CC(C)C)NC(=O)[C@@H](O)[C@H](N)Cc1ccccc1 |  | Active | 3.61 | Activity [4]: Active |
|  |  |  | COC(=O)[C@H](CC(C)C)NC(=O)[C@@H](O)[C@H](N)Cc1ccccc1 | Active |  |  |  |
| Active |  | Active | CN[C@@H](C)C(=O)N[C@H](C(=O)N1CCC[C@H]1C(=O)N[C@H](C(=O)NCCOCCOCCNC(=O)CO/N=C1\CCC(C)(C)C(/C=C/C(C)=C/C=C/C(C)=C/C(=O)O)=C1C)C(c1ccccc1)c1ccccc1)C1CCCCC1 |  | Active | 4.44 | Activity [8]: Dose-dependent effect; Activity [9]: inactive; Activity [10]: inactive |
|  |  | Active | CC1=C(/C=C/C(C)=C/C=C/C(C)=C/C(=O)O)C(C)(C)CC/C1=N\OCC(=O)NCCOCCOCCNC(=O)[C@H](CC(C)C)NC(=O)[C@@H](O)[C@H](N)Cc1ccccc1 |  |  | 1.84 |  |
